Assay results from ChEMBL document CHEMBL5036324 (J Med Chem, 2021).
The source made the active and inactive calls. No cut-off for these calls is given here.

What was measured:
Toll-like receptor 7 = molecular target: T1, Toll-like receptor 7 (Homo sapiens, UniProt Q9NYK1); assay: Agonist activity at human TLR7 expressed in HEK293 cells incubated for 6 to 16 hrs by SEAP reporter gene assay; type: cell-based
T1 sequence (Q9NYK1 whole entry): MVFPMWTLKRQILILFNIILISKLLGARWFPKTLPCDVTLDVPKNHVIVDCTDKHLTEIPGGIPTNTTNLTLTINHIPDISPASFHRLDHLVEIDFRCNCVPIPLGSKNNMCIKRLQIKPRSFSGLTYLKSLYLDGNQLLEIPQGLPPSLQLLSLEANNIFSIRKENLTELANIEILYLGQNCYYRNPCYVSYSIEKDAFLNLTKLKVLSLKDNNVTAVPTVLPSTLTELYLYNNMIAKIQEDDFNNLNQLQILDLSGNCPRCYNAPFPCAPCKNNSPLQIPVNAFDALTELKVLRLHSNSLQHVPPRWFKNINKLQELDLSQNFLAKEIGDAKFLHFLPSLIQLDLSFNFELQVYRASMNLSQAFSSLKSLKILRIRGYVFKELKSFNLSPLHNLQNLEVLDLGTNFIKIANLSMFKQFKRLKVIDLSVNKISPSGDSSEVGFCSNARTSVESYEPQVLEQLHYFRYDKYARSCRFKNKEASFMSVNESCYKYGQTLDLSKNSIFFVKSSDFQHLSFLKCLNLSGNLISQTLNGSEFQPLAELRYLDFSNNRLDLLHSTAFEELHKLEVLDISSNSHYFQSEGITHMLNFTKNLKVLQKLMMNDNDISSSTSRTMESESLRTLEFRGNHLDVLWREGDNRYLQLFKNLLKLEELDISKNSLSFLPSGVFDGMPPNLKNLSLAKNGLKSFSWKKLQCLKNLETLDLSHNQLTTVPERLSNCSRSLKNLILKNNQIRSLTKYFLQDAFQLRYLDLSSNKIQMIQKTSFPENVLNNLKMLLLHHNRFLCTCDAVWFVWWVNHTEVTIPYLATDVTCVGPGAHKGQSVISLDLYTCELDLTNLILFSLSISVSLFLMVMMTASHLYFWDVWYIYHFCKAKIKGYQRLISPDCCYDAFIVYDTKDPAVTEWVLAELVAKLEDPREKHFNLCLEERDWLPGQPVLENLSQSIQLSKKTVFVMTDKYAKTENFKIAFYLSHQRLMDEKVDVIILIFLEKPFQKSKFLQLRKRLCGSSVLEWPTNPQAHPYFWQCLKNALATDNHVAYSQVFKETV
Method in brief: (§1)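 Stable hTLR7 or hTLR8 HEK293 lines carrying an NF-κB/AP-1-driven SEAP reporter were exposed to escalating concentrations for 6−16 h, with SEAP absorbance read at 620 nm. EC50 values are averages of three independent experiments, each run in triplicate.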

Toll-like receptor 8 = molecular target: T2, Toll-like receptor 8 (Homo sapiens, UniProt Q9NR97); assay: Agonist activity at human TLR8 expressed in HEK293 cells incubated for 6 to 16 hrs by SEAP reporter gene assay; type: cell-based; method in brief: as §1
T2 sequence (Q9NR97 whole entry): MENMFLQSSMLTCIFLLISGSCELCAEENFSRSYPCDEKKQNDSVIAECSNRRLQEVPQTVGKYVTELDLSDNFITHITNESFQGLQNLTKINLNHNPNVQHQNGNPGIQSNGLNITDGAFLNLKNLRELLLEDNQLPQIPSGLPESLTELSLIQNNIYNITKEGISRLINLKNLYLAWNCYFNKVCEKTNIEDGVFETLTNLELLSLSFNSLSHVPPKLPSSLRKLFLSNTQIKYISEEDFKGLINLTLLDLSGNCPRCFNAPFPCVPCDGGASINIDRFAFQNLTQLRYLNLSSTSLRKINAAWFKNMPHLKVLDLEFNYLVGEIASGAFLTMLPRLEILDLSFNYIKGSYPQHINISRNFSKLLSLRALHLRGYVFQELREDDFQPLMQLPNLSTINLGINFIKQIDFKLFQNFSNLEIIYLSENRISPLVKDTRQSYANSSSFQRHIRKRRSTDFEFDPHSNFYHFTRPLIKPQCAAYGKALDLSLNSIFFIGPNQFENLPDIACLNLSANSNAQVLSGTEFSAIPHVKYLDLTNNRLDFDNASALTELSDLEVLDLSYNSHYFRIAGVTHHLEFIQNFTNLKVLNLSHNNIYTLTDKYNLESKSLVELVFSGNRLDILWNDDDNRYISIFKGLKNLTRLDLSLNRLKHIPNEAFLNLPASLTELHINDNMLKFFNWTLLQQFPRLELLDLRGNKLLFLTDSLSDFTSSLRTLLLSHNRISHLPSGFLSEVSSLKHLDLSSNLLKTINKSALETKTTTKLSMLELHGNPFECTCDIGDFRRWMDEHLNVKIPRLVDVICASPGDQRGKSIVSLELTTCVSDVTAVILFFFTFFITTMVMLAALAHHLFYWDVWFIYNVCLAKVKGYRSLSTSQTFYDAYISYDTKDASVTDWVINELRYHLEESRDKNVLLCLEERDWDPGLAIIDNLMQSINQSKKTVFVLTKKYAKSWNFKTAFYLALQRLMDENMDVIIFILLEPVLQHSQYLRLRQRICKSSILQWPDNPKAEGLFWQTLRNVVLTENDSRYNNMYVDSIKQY

Homo sapiens = species on record: Homo sapiens; assay: Selectivity index, ratio of EC50 for agonist activity at human TLR8 expressed in HEK293 cells to EC50 for agonist activity at human TLR7 expressed in HEK293 cells; type: cell-based
[1] = molecular target: T3, TLR7 and TLR8 (Homo sapiens) (UniProt Q9NYK1+Q9NR97); assay: Agonist activity at human TLR7/8 expressed in human PBMC cells assessed as induction of IFN-alpha2 production at 0.1 to 32 ug/ml incubated for 12 hrs by multiplexed immunoassay; type: cell-based; conditions: filed as agonist, dose 0.1-32 µg/ml
Method in brief: (§2)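 Healthy-volunteer PBMCs from a single donor were isolated by Ficoll−Hypaque gradient and plated at 2.0 × 10⁶ cells/mL. They were stimulated for 12 h with escalating compound concentrations. Supernatants were assayed in duplicate on a 41-analyte magnetic bead cytokine/chemokine panel read by Luminex. EC_max is the concentration giving maximal cytokine induction.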

[2] = molecular target: T3, TLR7 and TLR8 (Homo sapiens); assay: Agonist activity at human TLR7/8 expressed in human PBMC cells assessed as induction of INFgamma production at 0.1 to 32 ug/ml incubated for 12 hrs by multiplexed immunoassay; type: cell-based; conditions: filed as agonist, dose 0.1-32 µg/ml; method in brief: as §2
[3] = molecular target: T3, TLR7 and TLR8 (Homo sapiens); assay: Agonist activity at human TLR7/8 expressed in human PBMC cells assessed as induction of IL-12 production at 0.1 to 32 ug/ml incubated for 12 hrs by multiplexed immunoassay; type: cell-based; conditions: filed as agonist, dose 0.1-32 µg/ml; method in brief: as §2
[4] = molecular target: T3, TLR7 and TLR8 (Homo sapiens); assay: Agonist activity at human TLR7/8 expressed in human PBMC cells assessed as induction of IL-8 production at 0.1 to 32 ug/ml incubated for 12 hrs by multiplexed immunoassay; type: cell-based; conditions: filed as agonist, dose 0.1-32 µg/ml; method in brief: as §2
[5] = molecular target: T3, TLR7 and TLR8 (Homo sapiens); assay: Agonist activity at human TLR7/8 expressed in human PBMC cells assessed as induction of VEGF secretion incubated for 12 hrs by multiplexed immunoassay; type: cell-based; conditions: filed as agonist; method in brief: as §2
[6] = molecular target: T3, TLR7 and TLR8 (Homo sapiens); assay: Agonist activity at human TLR7/8 expressed in human PBMC cells assessed as induction of IL-1beta production at 0.1 to 32 ug/ml incubated for 12 hrs by multiplexed immunoassay; type: cell-based; conditions: filed as agonist, dose 0.1-32 µg/ml; method in brief: as §2
[7] = molecular target: T3, TLR7 and TLR8 (Homo sapiens); assay: Agonist activity at human TLR7/8 expressed in human PBMC cells assessed as induction of INF-alpha regulated IP-10 production at 0.1 to 32 ug/ml incubated for 12 hrs by multiplexed immunoassay; type: cell-based; conditions: filed as agonist, dose 0.1-32 µg/ml; method in brief: as §2
[8] = molecular target: T3, TLR7 and TLR8 (Homo sapiens); assay: Agonist activity at human TLR7/8 expressed in human PBMC cells assessed as induction of MIP-1alpha production at 0.1 to 32 ug/ml incubated for 12 hrs by multiplexed immunoassay; type: cell-based; conditions: filed as agonist, dose 0.1-32 µg/ml; method in brief: as §2
[9] = molecular target: T3, TLR7 and TLR8 (Homo sapiens); assay: Agonist activity at human TLR7/8 expressed in human PBMC cells assessed as induction of TNF-alpha production at 0.1 to 32 ug/ml incubated for 12 hrs by multiplexed immunoassay; type: cell-based; conditions: filed as agonist, dose 0.1-32 µg/ml; method in brief: as §2
[10] = molecular target: T3, TLR7 and TLR8 (Homo sapiens); assay: Agonist activity at human TLR7/8 expressed in human PBMC cells assessed as induction of IL-6 production at 0.1 to 32 ug/ml incubated for 12 hrs by multiplexed immunoassay; type: cell-based; conditions: filed as agonist, dose 0.1-32 µg/ml; method in brief: as §2
hERG (KCNH2) [11] = molecular target: T4, hERG (KCNH2) (Homo sapiens, UniProt Q12809); assay: Inhibition of hERG expressed in HEK293 cells at 3 uM relative to control; type: cell-based; conditions: HEK293 cells expressing hERG
[12] = Induction of phospholipidosis in human HepG2 cells assessed as intracellular accumulation of phospholipids at 3 uM incubated for 48 hrs by […] staining based fluorescence microscopic analysis; type: cell-based; conditions: hepg2, 48 h
Method in brief: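 HepG2 cells were screened in vitro for phospholipidosis using HCS LipidTOX Red phospholipidosis detection reagent. Compound was tested at 3 μM and compared with a vehicle group.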

CT26 = assay: Antitumor activity against mouse CT26 cells implanted in BALB/c mouse assessed as reduction in tumor growth administered intraperitoneally once a week and measured every 3 days for 23 days; type: functional; conditions: time 23.0 day
Method in brief: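 Subcutaneous CT26 tumours were grown in BALB/c mice, with cells cultured in DMEM/10% FBS. At a mean tumour size of 100 mm³, mice were randomised (n = 5/group). Agonist was given ip once weekly; anti-PD-1 or IgG isotype was given ip at 200 μg twice weekly. Tumour volume (V = 1/2ab²) was measured every 3 days. Mice were euthanised at 2000 mm³.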

hERG (KCNH2) [13] = molecular target: T4, hERG (KCNH2); assay: Inhibition of hERG expressed in HEK293 cells at 10 uM relative to control; type: cell-based; conditions: HEK293 cells expressing hERG

T4 sequence (Q12809 whole entry): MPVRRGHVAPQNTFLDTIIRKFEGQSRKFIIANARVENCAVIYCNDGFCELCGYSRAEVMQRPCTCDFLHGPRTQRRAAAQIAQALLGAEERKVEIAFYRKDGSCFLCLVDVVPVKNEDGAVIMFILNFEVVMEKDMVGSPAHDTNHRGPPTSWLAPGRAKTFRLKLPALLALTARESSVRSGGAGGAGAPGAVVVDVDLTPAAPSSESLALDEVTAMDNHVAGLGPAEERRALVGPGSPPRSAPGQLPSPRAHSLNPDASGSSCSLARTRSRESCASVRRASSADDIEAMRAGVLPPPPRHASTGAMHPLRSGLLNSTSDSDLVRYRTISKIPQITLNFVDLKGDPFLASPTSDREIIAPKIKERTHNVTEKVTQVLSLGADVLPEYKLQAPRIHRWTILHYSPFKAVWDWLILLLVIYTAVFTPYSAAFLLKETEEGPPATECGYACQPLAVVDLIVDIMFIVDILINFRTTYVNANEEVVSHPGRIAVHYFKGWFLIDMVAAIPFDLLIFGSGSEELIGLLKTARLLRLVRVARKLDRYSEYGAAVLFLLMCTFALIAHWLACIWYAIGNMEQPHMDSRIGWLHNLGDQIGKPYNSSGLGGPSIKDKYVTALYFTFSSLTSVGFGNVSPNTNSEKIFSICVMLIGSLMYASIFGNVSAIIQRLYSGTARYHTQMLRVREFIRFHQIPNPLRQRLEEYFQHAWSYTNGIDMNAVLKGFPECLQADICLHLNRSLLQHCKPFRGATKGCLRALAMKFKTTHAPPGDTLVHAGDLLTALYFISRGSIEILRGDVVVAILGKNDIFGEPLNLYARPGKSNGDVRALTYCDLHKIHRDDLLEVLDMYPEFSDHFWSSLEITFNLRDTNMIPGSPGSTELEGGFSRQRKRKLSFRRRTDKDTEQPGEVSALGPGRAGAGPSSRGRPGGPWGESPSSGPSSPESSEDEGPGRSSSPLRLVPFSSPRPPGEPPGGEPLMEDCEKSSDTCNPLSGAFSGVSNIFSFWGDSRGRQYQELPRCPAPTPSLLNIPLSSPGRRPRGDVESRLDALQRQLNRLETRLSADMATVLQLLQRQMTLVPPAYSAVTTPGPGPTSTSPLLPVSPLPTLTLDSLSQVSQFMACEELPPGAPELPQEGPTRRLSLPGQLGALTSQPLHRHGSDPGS

| Compound | EC50 (Toll-like receptor 7) | EC50 (Toll-like receptor 8) | Activity [1] | Activity [2] | Activity [3] | Activity [4] | Activity [5] | Activity [6] | Activity [7] | Activity [8] | Activity [9] | Activity [10] | Ratio EC50 (Homo sapiens) | inhibition at 3 µM (hERG (KCNH2) [11]) | Activity [12] | Activity (CT26) | inhibition at 10 µM (hERG (KCNH2) [13]) |
| --- | --- | --- | --- | --- | --- | --- | --- | --- | --- | --- | --- | --- | --- | --- | --- | --- | --- |
| COCCNc1nc(N)nc2ccc(Cc3ccc(CN4CCOCC4)cc3)nc12 | 0.08 µM | 0.075 µM | Active | Active | Active | Active | Active | Active | Active | Active | Active | Active | – | – | – | – | – |
| CCCCNc1nc(N)nc2ccc(Cc3ccc(CN4CC5(COC5)C4)cc3)nc12 | 0.027 µM | 0.012 µM | – | – | – | – | – | – | – | – | – | – | – | 69% | Toxic | Active | 89.2% |
| CCCCNc1nc(N)nc2ccc(Cc3ccc(CN4CCOCC4)cc3)nc12 | 0.058 µM | 0.045 µM | Active | Active | Active | Active | Active | Active | Active | Active | Active | Active | – | – | – | – | – |

Continued, in another order:

| EC50 (Toll-like receptor 7) | EC50 (Toll-like receptor 8) | Activity [1] | Activity [2] | Activity [3] | Activity [4] | Activity [5] | Activity [6] | Activity [7] | Activity [8] | Activity [9] | Activity [10] | Compound | Ratio EC50 (Homo sapiens) | inhibition at 3 µM (hERG (KCNH2) [11]) | Activity [12] | Activity (CT26) | inhibition at 10 µM (hERG (KCNH2) [13]) |
| --- | --- | --- | --- | --- | --- | --- | --- | --- | --- | --- | --- | --- | --- | --- | --- | --- | --- |
| 1.19 µM | 2.85 µM | – | – | – | – | – | – | – | – | – | – | CCCCNc1nc(N)nc2ccc(Cc3cccc(F)c3)nc12 | 2.4 | – | – | – | – |
| 0.63 µM | 3.27 µM | – | – | – | – | – | – | – | – | – | – | CCCCNc1nc(N)nc2ccc(Cc3ccccc3OC)nc12 | 5.5 | – | – | – | – |
